Measured values reported in PubChem BioAssay.
Records with an inconclusive call do not appear. Active and inactive are the calls of the source.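 The calls were made as follows, unless noted: active = RAM network inhibition above 8.4% in each of two replicates, 3 SD over the compound average; inconclusive = above 8.4% inhibition in only one replicate; inactive = 8.4% inhibition or less in each replicate.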

Assays:
[1] = S. cerevisiae growth inhibition in permissive medium (OD615), pilot counter-assay for S. cerevisiae lifespan shortening project, permissive growth control (AID 705;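 active = growth inhibition above 25% in both replicates, a cutoff set 3 SD above the mean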); conditions: OD615, 24 h, at 10 µM, hits give high values
In short: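 Material: engineered DeaD yeast; Compound: one dose 10 µM, DMSO 0.25% final; Detection: absorbance (optical density) at 615 nm; Buffer or medium: permissive raffinose/galactose medium; Timing: 24 h exposure, 30 °C.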

[2] = S. cerevisiae growth inhibition in restrictive medium, OD615, pilot screen, restrictive growth control, yeast lifespan reduction project (AID 706;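 active = growth inhibition above a set limit, 3 SD over mean compound inhibition, in both replicates, cut at about 43% in these data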;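 also: modified DeaD lifespan yeast strain shifted to restrictive glucose medium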); conditions: OD615, 48 h, at 10 µM, hits give high values
In short: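 Buffer or medium: restrictive glucose medium (CSMM-D); test system: modified S. cerevisiae; doses: single dose of 10 µM compound final, 0.25% DMSO; schedule: 48 h compound exposure at 30 °C; detection: absorbance (optical density) measured at 615 nm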

[3] = doxorubicin toxicity protection in MRP-1 cells – H69AR cells, CellTiter-Glo, duplicate, MRP-1 activator project, pilot screen (AID 807;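 active = viability increase at or above a cutoff of the median across tested compounds plus 3 SD, cut at about 8.5% in these data, passing the limit was not always enough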;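 also: compound pretreatment 18-22 h then 72 h combined with doxorubicin; 0% = doxorubicin alone and 100% = vehicle without doxorubicin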); conditions: H69AR viability with doxorubicin, CellTiter-Glo luminescence; at 10 µM; hits give high values
[4] = viability of HCT116 without oncogenic beta-catenin – human colon tumor cells, pilot screen (AID 823;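 active = cell viability at or below a set limit in both duplicate runs, the limit being the all-compound median minus 4 SD, cut at about 23% in these data, passing the limit was not always enough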;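 also: 0% = wells killed by 20 µM Hyamine and 100% = untreated DMSO cell wells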); conditions: HCT116 beta-catenin knockout viability, CellTiter-Glo, 60 h; at 10 µM; hits give low values
[5] = viability of PTEN-null HCT116 cells – cell-based, HCT116 clonal line, CellTiter-Glo, pilot screen (AID 824;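 active = viability at or below 27.92% in each of two runs, the all-compound median minus 4 SD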;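 also: 0% = 20 µM Hyamine control and 100% = vehicle cell control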); conditions: HCT116 PTEN-deleted viability, 60 h, at 10 µM, hits give low values
[6] = RAM pathway blockade in budding yeast – dse1pr::URA3 reporter, 5-FOA selection, pilot screen (AID 869;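 active = inhibition over a set limit, the all-compound mean plus 3 SD, in both replicate runs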;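 also: 0% = DMSO wells with no growth and 100% = 10 µM 1-NA-PP1 with full growth; RAM network block rescues cells from 5-FOA so hits raise OD615 growth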); conditions: S. cerevisiae dse1pr::URA3 5-FOA growth, OD615, 2 d; at 10 µM; hits give high values; strain carries analog-sensitive mutant Cbk1 kinase
[7] = RAM signaling pathway blockade in yeast – S. cerevisiae, Pdr1DBD-CYC8 efflux-inhibited sensitized strain, primary screen (AID 1298);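 also: 0% = DMSO untreated cells without growth and 100% = 10 µM 1-NA-PP1 full growth; higher means more yeast growth rescued from 5-FOA killing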; conditions: S. cerevisiae cbk1-as DSE1-URA3 strain, 5-FOA growth OD615, 2 d; at 50 µM; hits give high values

COc1ccc(N2Cc3cccc(C(=O)O)c3C2=O)cc1
inactive: growth inhibition [1] -17.1% | growth inhibition [2] -1.34% | viability increase [3] -0.59% | viability [4] 104% | viability [5] 101% | inhibition [6] 1.5% | RAM network inhibition [7] 0.58%

CCC(C)NC(=O)CS(=O)Cc1nc(-c2cccc(C)c2)oc1C (configuration not stated)
inactive: growth inhibition [1] -12.9% | growth inhibition [2] -5.66% | viability increase [3] -1.72% | viability [4] 99.4% | viability [5] 88.2% | inhibition [6] 1.52% | RAM network inhibition [7] 4.65%

O=C(O)CCC(=O)Nc1ccc(-c2nnc(-c3ccco3)o2)cc1
inactive: growth inhibition [1] -12.8% | growth inhibition [2] -4.63% | viability increase [3] -0.63% | viability [4] 102% | viability [5] 99.8% | inhibition [6] 1.61% | RAM network inhibition [7] 2.14%

Cc1nc2ccc(NC(=O)c3ccc(Cl)s3)cc2s1
inactive: growth inhibition [1] -7.99% | growth inhibition [2] -7.74% | viability increase [3] -3.83% | viability [4] 106% | viability [5] 97.1% | inhibition [6] 1.84% | RAM network inhibition [7] 4.46%

CCCn1c(C(C)NC(C)=O)nc2ccccc21 (configuration not stated)
inactive: growth inhibition [1] -10.3% | growth inhibition [2] -16.9% | viability increase [3] -1.47% | viability [4] 99.2% | viability [5] 90.7% | inhibition [6] 1.3% | RAM network inhibition [7] 1.25%

CCCc1cc(=O)[nH]c(SCC(=O)NC2CCCCC2)n1
inactive: growth inhibition [1] 2.37% | growth inhibition [2] 0.01% | viability increase [3] -1.41% | viability [4] 89.5% | viability [5] 94.8% | inhibition [6] 0.82% | RAM network inhibition [7] 0.46%

CCOc1ccc(NC(=O)c2cnc3scc(C)n3c2=O)cc1
inactive: growth inhibition [1] -17.7% | growth inhibition [2] 3.42% | viability increase [3] -1.16% | viability [4] 101% | viability [5] 98.9% | inhibition [6] 2.76% | RAM network inhibition [7] 8.45%

COc1cccc2sc(Nc3nnc(-c4ccccc4Cl)o3)nc12
inactive: growth inhibition [1] -29.8% | growth inhibition [2] -13.7% | viability increase [3] -4.31% | inhibition [6] 1.1% | RAM network inhibition [7] 1.26%
active: viability [4] 15.4% | viability [5] 18.8%

CCOC(=O)N1CCC(NC(=O)C2CCN(Cc3nc(-c4ccc(CC)cc4)oc3C)CC2)CC1
inactive: growth inhibition [1] -8.25% | growth inhibition [2] -7.78% | viability increase [3] -1.2% | viability [4] 84.2% | viability [5] 85.9% | inhibition [6] 0.435% | RAM network inhibition [7] 0.29%

CCOC(=O)/C(C#N)=C1/C=Nc2ccccc2N1
inactive: growth inhibition [1] -4.26% | growth inhibition [2] -1.09% | viability increase [3] -1.54% | viability [4] 103% | viability [5] 89.8% | inhibition [6] -0.42% | RAM network inhibition [7] 0.25%

CCN(CCNC(=O)Cn1c(=O)sc2ccccc21)c1ccccc1
inactive: growth inhibition [1] -10.6% | growth inhibition [2] 2.42% | viability increase [3] -3.76% | viability [4] 92.2% | viability [5] 84.9% | inhibition [6] 1.57% | RAM network inhibition [7] 2.04%

Clc1ccc(Cn2cc(/C=N/n3cnnc3)c3ccccc32)cc1
inactive: growth inhibition [1] 9.77% | growth inhibition [2] 30.9% | viability increase [3] -7.71% | viability [4] 64.5% | viability [5] 62.3% | inhibition [6] 1.48% | RAM network inhibition [7] 3%

C=CCn1c(=O)c2c(nc3n2CC(C)CN3c2cccc(OC)c2)n(C)c1=O (configuration not stated)
inactive: growth inhibition [1] -16.1% | growth inhibition [2] -8.79% | viability increase [3] -3.27% | viability [4] 97.7% | viability [5] 98.8% | inhibition [6] 1.56% | RAM network inhibition [7] 5.52%

O=C(CSc1cn(Cc2ccccc2)c2ccccc12)Nc1nccs1
inactive: growth inhibition [1] -7.55% | growth inhibition [2] 3.57% | viability increase [3] 1.89% | viability [4] 88.8% | viability [5] 85.4% | inhibition [6] 1.73% | RAM network inhibition [7] 0.83%

Oc1c(C(c2cccs2)N2CCN(c3ccc(F)cc3)CC2)sc2ncnn12 (configuration not stated)
active: viability increase [3] 13.4%
inactive: growth inhibition [1] 0.78% | growth inhibition [2] -6.24% | viability [4] 105% | viability [5] 90.9% | inhibition [6] 0.495% | RAM network inhibition [7] 8.63%

Cn1c(NC(=O)c2ccccc2F)cc(=O)n(C)c1=O
inactive: growth inhibition [1] -0.14% | growth inhibition [2] -2.47% | viability increase [3] 0.23% | viability [4] 101% | viability [5] 106% | inhibition [6] 0.595% | RAM network inhibition [7] -1.63%

CCn1c(CCC(=O)Nc2cc(F)ccc2C)nc2cc(S(=O)(=O)N(C)C)ccc21
inactive: growth inhibition [1] -6.57% | growth inhibition [2] -1.81% | viability increase [3] -0.38% | viability [4] 99.5% | viability [5] 97.1% | inhibition [6] 2.07% | RAM network inhibition [7] 6.18%

Cc1noc(NS(=O)(=O)c2ccc(NC(=O)CSc3ncccn3)cc2)c1C
inactive: growth inhibition [1] -3.47% | growth inhibition [2] -2.18% | viability increase [3] -0.58% | viability [4] 109% | viability [5] 95.2% | inhibition [6] 0.615% | RAM network inhibition [7] 1.94%

O=C(Nc1nc(-c2ccccc2)cs1)c1cccs1
inactive: growth inhibition [1] -5.78% | growth inhibition [2] -1.27% | viability increase [3] -1.21% | viability [4] 66.3% | viability [5] 72.8% | inhibition [6] -0.845% | RAM network inhibition [7] 2.45%

Cc1nnc(SCCn2c(N(C)Cc3ccccc3)nc3c2c(=O)[nH]c(=O)n3C)s1
inactive: growth inhibition [1] -9.54% | growth inhibition [2] -5.15% | viability increase [3] -3.65% | viability [4] 99.8% | viability [5] 97.5% | inhibition [6] 2.33% | RAM network inhibition [7] 5.64%

CC1C(=O)CC(c2ccccc2)N(C)C1c1ccccc1 (configuration not stated)
inactive: growth inhibition [1] -16% | growth inhibition [2] -18% | viability increase [3] -4.71% | viability [4] 82.8% | viability [5] 84.1% | inhibition [6] 2.57% | RAM network inhibition [7] 8%

O=C(CN1C(=O)CSc2ncccc21)NCCN1CCOCC1
inactive: growth inhibition [1] 0.545% | growth inhibition [2] -1.25% | viability increase [3] -0.4% | viability [4] 106% | viability [5] 99.7% | inhibition [6] 2.09% | RAM network inhibition [7] 3.41%

CN1CCc2c(sc3c2C(=O)NC(c2ccc(-c4cccc(Cl)c4)o2)N3)C1 (configuration not stated)
inactive: growth inhibition [1] 5% | growth inhibition [2] 3.19% | viability increase [3] -1.49% | viability [4] 97.6% | viability [5] 87.7% | inhibition [6] 1.89% | RAM network inhibition [7] 2.2%

COc1cc(NC(=O)C2CCCN2S(=O)(=O)c2ccc3c(c2)CCC(=O)N3)cc(OC)c1 (configuration not stated)
inactive: growth inhibition [1] -15.3% | growth inhibition [2] -5.1% | viability increase [3] -1.09% | viability [4] 97.7% | viability [5] 105% | inhibition [6] 1.09% | RAM network inhibition [7] 1.33%

CCOC(=O)Cn1c(=O)oc2cc(S(=O)(=O)NCc3cccs3)ccc21
inactive: growth inhibition [1] -3.16% | growth inhibition [2] 1.21% | viability increase [3] -1.22% | viability [4] 90.6% | viability [5] 86.9% | inhibition [6] 0.73% | RAM network inhibition [7] 0.2%

O=C1CC(Nc2ccc(N3CCOCC3)cc2)C(=O)N1c1cccc(C(F)(F)F)c1 (configuration not stated)
inactive: growth inhibition [1] 4.95% | growth inhibition [2] -14.4% | viability increase [3] -2.76% | viability [4] 110% | viability [5] 98.2% | inhibition [6] 0.74% | RAM network inhibition [7] 5.28%

CCOc1ccc(Cc2nnc(SCC(=O)c3ccc(OC)cc3)o2)cc1
inactive: growth inhibition [1] 1.71% | growth inhibition [2] 25.5% | viability increase [3] 0.28% | viability [4] 54.3% | viability [5] 70.3% | inhibition [6] 1.66% | RAM network inhibition [7] 11.3%

Cc1cc(C)n2nc3nc4c(cc3c2n1)CCCC4
inactive: growth inhibition [1] -8.72% | growth inhibition [2] -14.6% | viability increase [3] -4.42% | viability [4] 88.2% | viability [5] 82.7% | inhibition [6] 4.34% | RAM network inhibition [7] 3.01%

COCCOC(=O)C1=C(C)NC2=C(C(=O)CCC2)C1c1cc2c(cc1Br)OCO2 (configuration not stated)
inactive: growth inhibition [1] -18.1% | growth inhibition [2] -17% | viability increase [3] -0.03% | viability [4] 92.4% | viability [5] 102% | inhibition [6] 1.16% | RAM network inhibition [7] 5.69%

CCCCNC(=O)c1cc2c(=O)n3cccc(C)c3nc2n1C
inactive: growth inhibition [1] -8.58% | growth inhibition [2] -6.39% | viability increase [3] -4.36% | viability [4] 89.4% | viability [5] 87.5% | inhibition [6] 0.93% | RAM network inhibition [7] 2.87%

O=C(NCc1cccs1)c1ccccc1F
inactive: growth inhibition [1] -9.19% | growth inhibition [2] -7.24% | viability increase [3] -0.25% | viability [4] 94.2% | viability [5] 88.9% | inhibition [6] 0.385% | RAM network inhibition [7] 1.34%

Cc1ccccc1-n1nc2c(c1NC(=O)c1cccc(F)c1)CS(=O)C2 (configuration not stated)
inactive: growth inhibition [1] -8.75% | growth inhibition [2] 5.54% | viability increase [3] 0.96% | viability [4] 98.8% | viability [5] 98.5% | inhibition [6] 0.835% | RAM network inhibition [7] 7.75%

COc1ccc(Cl)cc1NC(=O)c1cnc2n(c1=O)CCS2
inactive: growth inhibition [1] -7.35% | growth inhibition [2] 3.42% | viability increase [3] -4.43% | viability [4] 94.5% | viability [5] 89.2% | inhibition [6] 2.78% | RAM network inhibition [7] 3.81%

Cc1oc(-c2cccc(Cl)c2)nc1CN1CCC(C(=O)NCCCN2CCCC2=O)CC1
inactive: growth inhibition [1] -1.65% | growth inhibition [2] -10.2% | viability increase [3] -3.95% | viability [4] 85.8% | viability [5] 93.5% | inhibition [6] 0.59% | RAM network inhibition [7] 2.35%

O=C(NCc1cccs1)C1CCCN1S(=O)(=O)c1ccccc1F (configuration not stated)
inactive: growth inhibition [1] -2.45% | growth inhibition [2] -6.33% | viability increase [3] -0.97% | viability [4] 102% | viability [5] 90.7% | inhibition [6] 0.91% | RAM network inhibition [7] 2.5%

CCn1c(=O)c2cc(C(=O)NCCN3CCOCC3)sc2c2ccccc21
inactive: growth inhibition [1] -7.14% | growth inhibition [2] -3.89% | viability increase [3] -4.73% | viability [4] 92.2% | viability [5] 76.1% | inhibition [6] 2.47% | RAM network inhibition [7] 1.02%
